Experimental data reported in ChEMBL document CHEMBL1131531, “cycloSal-2',3'-dideoxy-2',3'-didehydrothymidine monophosphate (cycloSal-d4TMP): synthesis and antiviral evaluation of a new d4TMP delivery system” (J Med Chem, 1998).
pEC50: −log10 of the molar value.

Assays:
[1] = Partition coefficient was measured.; type: ADME; details: octanol/water
Procedure, shortened: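 Compound dissolved in 1-octanol and mixed with equal volume of phosphate buffer (10 mmol, pH 6.8). Vortexed 10 min, phases separated by centrifugation. Each phase analysed by reversed-phase HPLC (UV 265 nm). Pa taken as the quotient of peak areas.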

[2] = Half-life period was measured in 30 mM TRIS buffer at pH 6.9 at 37 degree C; type: ADME
[3] = Half-life period was measured in 30 mM sodium borate buffer at pH 8.9 at 37 degree C; type: ADME
[4] = Half-life period was measured in 30 mM sodium phosphate buffer at pH 7.3 at 37 degree C; type: ADME
[5] = Half-life period was measured in RPMI-1640 culture medium at 37 degree C with 10% heat-inactivated fetal calf serum..; type: ADME; details: cattle
[6] = Half-life period was measured in RPMI-1640 culture medium at 37 degree C without FCS.; type: ADME; details: RPMI-1640 culture medium without FCS
CCRF-CEM [7] = test: (§1) Antiviral activity was measured on HIV-2 in mutant thymidine kinase-deficient CEM/TK- cells; type: functional, cell-based; details: Homo sapiens
CCRF-CEM [8] = test: The cytotoxicity was measured on wild type CEM/O cells.; type: functional; details: Homo sapiens
CCRF-CEM [9] = test: Antiviral activity was measured on HIV-1 in wild-type CEM/O cells; type: functional, cell-based, Homo sapiens
CCRF-CEM [10] = test: Antiviral activity was measured on HIV-2 in wild-type CEM/O cells; type: functional, cell-based, Homo sapiens
CCRF-CEM [11] = test: as §1; type: functional, cell-based; details: Homo sapiens; remark: listed apart in the source
Procedure, shortened: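 CEM/O or TK-deficient CEM/TK- cells at 4 × 10⁵ cells/mL infected with HIV-1 (HTLV-IIIB) or HIV-2 (LAV 2) at ~100 CCID50/mL. Infected suspension mixed 1:1 with serial compound dilutions. Giant cell formation scored microscopically after 4 days.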

MT4 [12] = test: Antiviral activity was measured on HIV-1 in MT-4 cells; type: functional, cell-based; details: Homo sapiens
MT4 [13] = test: Antiviral activity was measured on HIV-2 in MT-4 cells; type: functional, cell-based; details: Homo sapiens
CCRF-CEM [14] = test: Antiviral activity was measured on HIV-2 in mutant thymidine kinase-deficient CEM/TK- cells for R configuration; type: functional, cell-based; details: Homo sapiens
CCRF-CEM [15] = test: Antiviral activity was measured on HIV-2 in mutant thymidine kinase-deficient CEM/TK- cells for S configuration; type: functional, cell-based; details: Homo sapiens
CCRF-CEM [16] = test: The cytotoxicity was measured on wild type CEM/O cells for R configuration; type: functional; details: Homo sapiens
CCRF-CEM [17] = test: The cytotoxicity was measured on wild type CEM/O cells for S configuration; type: functional; details: Homo sapiens
CCRF-CEM [18] = test: Antiviral activity was measured on HIV-1 in wild-type CEM/O cells for R configuration; type: functional, cell-based; details: Homo sapiens
CCRF-CEM [19] = test: Antiviral activity was measured on HIV-1 in wild-type CEM/O cells for S configuration; type: functional, cell-based; details: Homo sapiens
CCRF-CEM [20] = test: Antiviral activity was measured on HIV-2 in wild-type CEM/O cells for R configuration; type: functional, cell-based; details: Homo sapiens
CCRF-CEM [21] = test: Antiviral activity was measured on HIV-2 in wild-type CEM/O cells for S configuration; type: functional, cell-based; details: Homo sapiens
MT4 [22] = test: Antiviral activity was measured on HIV-1 in MT-4 cells for R configuration; type: functional, cell-based; details: Homo sapiens
MT4 [23] = test: Antiviral activity was measured on HIV-2 in MT-4 cells for R configuration; type: functional, cell-based; details: Homo sapiens
CCRF-CEM [24] = test: The cytotoxicity was measured on wild type CEM/O cells; type: functional; details: Homo sapiens

Q: Which results are given for COc1ccc2c(c1)COP(=O)(OC[C@@H]1C=C[C@H](n3cc(C)c(=O)[nH]c3=O)O1)O2 (stereo partly specified)?
A: Pa [1]: 2.3; half-life [2]: 28.3 h; half-life [3]: 1.07 h; half-life [4]: 7.2 h; half-life [5]: 4.3 h; half-life [6]: 7.2 h; pEC50 (CCRF-CEM [7]): 6.10; CC50 (CCRF-CEM [8]): 39000 nM; pEC50 (CCRF-CEM [9]; Homo sapiens, CCRF-CEM): 6.74; pEC50 (CCRF-CEM [10]; Homo sapiens, CCRF-CEM): 6.15

Q: For Cc1ccc2c(c1)COP(=O)(OC[C@@H]1C=C[C@H](n3cc(C)c(=O)[nH]c3=O)O1)O2 (stereo partly specified), which Pa [1] is on record?
A: The Pa was 5.4.

Q: With Cc1cn(C2C=CC(COP3(=O)OCc4cc(Cl)ccc4O3)O2)c(=O)[nH]c1=O (stereo unspecified) as the compound, how does the Pa [1] read?
A: Its Pa is 7.6.

Q: And the CC50 (CCRF-CEM [8])?
A: Its CC50 is 49000 nM.

Q: What about the pEC50 (CCRF-CEM [11]) of the same compound?
A: The pEC50 was 5.57.

Q: What about the pEC50 (CCRF-CEM [10]; Homo sapiens, CCRF-CEM) of the same compound?
A: The pEC50 was 5.85.

Q: What about the pEC50 (MT4 [12]) of the same compound?
A: The pEC50 was 7.51.

Q: And the pEC50 (MT4 [13])?
A: The pEC50 was 7.42.

Q: For Cc1cc(C)c2c(c1)COP(=O)(OCC1C=CC(n3cc(C)c(=O)[nH]c3=O)O1)O2 (stereo unspecified), which Pa [1] is on record?
A: Its Pa is 15.3.

Q: For COc1ccc(O)c(CO)c1, which CC50 (CCRF-CEM [8]) is on record?
A: Its CC50 is 158000 nM.

Q: What about the pEC50 (CCRF-CEM [9]; Homo sapiens, CCRF-CEM) of the same compound?
A: The pEC50 was under 3.60.

Q: And the pEC50 (CCRF-CEM [10]; Homo sapiens, CCRF-CEM)?
A: The pEC50 was under 3.60.

Q: What does the source list for Cc1cccc(CO)c1O?
A: CC50 (CCRF-CEM [8]): > 250000 nM; pEC50 (CCRF-CEM [9]; Homo sapiens, CCRF-CEM): < 3.60; pEC50 (CCRF-CEM [10]; Homo sapiens, CCRF-CEM): < 3.60

Q: Which Pa [1] does the source give for COc1cccc2c1OP(=O)(OCC1C=CC(n3cc(C)c(=O)[nH]c3=O)O1)OC2 (stereo unspecified) here?
A: The Pa was 1.4.

Q: What about the half-life [2] of the same compound?
A: The half-life was 9.5 h.

Q: And the half-life [3]?
A: Its half-life is 0.4 h.

Q: What about the half-life [4] of the same compound?
A: The half-life was 1.4 h.

Q: And the half-life [5]?
A: The half-life was 2 h.

Q: And the half-life [6]?
A: The half-life was 3.2 h.

Q: And the pEC50 (CCRF-CEM [7])?
A: Its pEC50 is 6.77.

Q: What about the pEC50 (CCRF-CEM [14]) of the same compound?
A: The pEC50 was 6.92.

Q: What about the pEC50 (CCRF-CEM [15]) of the same compound?
A: Its pEC50 is 5.01.

Q: And the CC50 (CCRF-CEM [16])?
A: The CC50 was 38000 nM.

Q: And the CC50 (CCRF-CEM [17])?
A: The CC50 was 84000 nM.

Q: And the CC50 (CCRF-CEM [8])?
A: Its CC50 is 35000 nM.

Q: What about the pEC50 (CCRF-CEM [9]; Homo sapiens, CCRF-CEM) of the same compound?
A: Its pEC50 is 6.77.

Q: What about the pEC50 (CCRF-CEM [18]) of the same compound?
A: Its pEC50 is 6.85.

Q: What about the pEC50 (CCRF-CEM [19]) of the same compound?
A: The pEC50 was 6.33.

Q: And the pEC50 (CCRF-CEM [10]; Homo sapiens, CCRF-CEM)?
A: Its pEC50 is 6.38.

Q: And the pEC50 (CCRF-CEM [20])?
A: The pEC50 was 6.77.

Q: What about the pEC50 (CCRF-CEM [21]) of the same compound?
A: Its pEC50 is 5.99.

Q: Which Pa [1] does the source give for Cc1cn([C@H]2C=C[C@@H](COP3(=O)OCc4cc([N+](=O)[O-])ccc4O3)O2)c(=O)[nH]c1=O (stereo partly specified) here?
A: The Pa was 1.5.

Q: What about the CC50 (CCRF-CEM [8]) of the same compound?
A: Its CC50 is 75000 nM.

Q: What about the pEC50 (CCRF-CEM [9]; Homo sapiens, CCRF-CEM) of the same compound?
A: Its pEC50 is 6.54.

Q: And the pEC50 (CCRF-CEM [11])?
A: Its pEC50 is 4.40.

Q: What about the pEC50 (CCRF-CEM [10]; Homo sapiens, CCRF-CEM) of the same compound?
A: The pEC50 was 6.40.

Q: With Cc1cn([C@H]2C=C[C@@H](COP3(=O)OCc4ccccc4O3)O2)c(=O)[nH]c1=O (stereo partly specified) as the compound, how does the Pa [1] read?
A: The Pa was 1.9.

Q: With Cc1cccc2c1OP(=O)(OC[C@@H]1C=C[C@H](n3cc(C)c(=O)[nH]c3=O)O1)OC2 (stereo partly specified) as the compound, how does the Pa [1] read?
A: The Pa was 5.1.

Q: What about the half-life [2] of the same compound?
A: The half-life was 68.5 h.

Q: What about the half-life [3] of the same compound?
A: The half-life was 1.5 h.

Q: What about the half-life [4] of the same compound?
A: The half-life was 10.2 h.

Q: What about the half-life [5] of the same compound?
A: The half-life was 9.1 h.

Q: And the half-life [6]?
A: Its half-life is 16 h.

Q: What about the pEC50 (CCRF-CEM [7]) of the same compound?
A: Its pEC50 is 7.03.

Q: What about the pEC50 (CCRF-CEM [14]) of the same compound?
A: The pEC50 was 7.20.

Q: What about the pEC50 (CCRF-CEM [15]) of the same compound?
A: The pEC50 was 6.15.

Q: And the CC50 (CCRF-CEM [16])?
A: Its CC50 is 11000 nM.

Q: And the CC50 (CCRF-CEM [17])?
A: The CC50 was 76000 nM.

Q: What about the CC50 (CCRF-CEM [8]) of the same compound?
A: The CC50 was 21000 nM.

Q: And the pEC50 (CCRF-CEM [9]; Homo sapiens, CCRF-CEM)?
A: Its pEC50 is 7.06.

Q: And the pEC50 (CCRF-CEM [18])?
A: Its pEC50 is 7.10.

Q: And the pEC50 (CCRF-CEM [19])?
A: Its pEC50 is 6.38.

Q: What about the pEC50 (CCRF-CEM [10]; Homo sapiens, CCRF-CEM) of the same compound?
A: The pEC50 was 6.92.

Q: What about the pEC50 (CCRF-CEM [20]) of the same compound?
A: The pEC50 was 7.17.

Q: And the pEC50 (CCRF-CEM [21])?
A: The pEC50 was 5.96.

Q: And the pEC50 (MT4 [12])?
A: Its pEC50 is 7.55.

Q: And the pEC50 (MT4 [22])?
A: Its pEC50 is 7.92.

Q: What about the pEC50 (MT4 [13]) of the same compound?
A: Its pEC50 is 7.48.

Q: And the pEC50 (MT4 [23])?
A: The pEC50 was 7.96.

Q: Which results are given for OCc1ccccc1O [SALICYL ALCOHOL]?
A: CC50 (CCRF-CEM [8]): > 250000 nM; pEC50 (CCRF-CEM [9]; Homo sapiens, CCRF-CEM): < 3.60; pEC50 (CCRF-CEM [10]; Homo sapiens, CCRF-CEM): < 3.60

Q: For Cc1cn([C@H]2C=C[C@@H](CO)O2)c(=O)[nH]c1=O [STAVUDINE], which Pa [1] is on record?
A: The Pa was 0.15.

Q: What about the pEC50 (CCRF-CEM [7]) of the same compound?
A: The pEC50 was 4.82.

Q: And the CC50 (CCRF-CEM [8])?
A: Its CC50 is 56000 nM.

Q: What about the pEC50 (CCRF-CEM [9]; Homo sapiens, CCRF-CEM) of the same compound?
A: The pEC50 was 6.74.

Q: And the pEC50 (CCRF-CEM [9]; ccrf-cem)?
A: Its pEC50 is 6.74.

Q: What about the pEC50 (CCRF-CEM [10]; Homo sapiens, CCRF-CEM) of the same compound?
A: The pEC50 was 6.59.

Q: What about the pEC50 (CCRF-CEM [10]; ccrf-cem) of the same compound?
A: Its pEC50 is 6.59.

Q: And the pEC50 (MT4 [12])?
A: The pEC50 was 7.74.

Q: And the pEC50 (MT4 [13])?
A: The pEC50 was 7.66.

Q: And the CC50 (CCRF-CEM [24])?
A: Its CC50 is 56000 nM.

Q: With Cc1cn([C@H]2C[C@H](N=[N+]=[N-])[C@@H](CO)O2)c(=O)[nH]c1=O [ZIDOVUDINE] as the compound, how does the pEC50 (CCRF-CEM [7]) read?
A: The pEC50 was under 4.00.

Q: What about the CC50 (CCRF-CEM [8]) of the same compound?
A: The CC50 was over 100000 nM.

Q: And the pEC50 (CCRF-CEM [9]; Homo sapiens, CCRF-CEM)?
A: The pEC50 was 8.15.
